Assay [1] deals with T1, human KIAA1363 (Homo sapiens, UniProt Q6PIU2).
T1 sequence (Q6PIU2 1-416 isoform Q6PIU2-2): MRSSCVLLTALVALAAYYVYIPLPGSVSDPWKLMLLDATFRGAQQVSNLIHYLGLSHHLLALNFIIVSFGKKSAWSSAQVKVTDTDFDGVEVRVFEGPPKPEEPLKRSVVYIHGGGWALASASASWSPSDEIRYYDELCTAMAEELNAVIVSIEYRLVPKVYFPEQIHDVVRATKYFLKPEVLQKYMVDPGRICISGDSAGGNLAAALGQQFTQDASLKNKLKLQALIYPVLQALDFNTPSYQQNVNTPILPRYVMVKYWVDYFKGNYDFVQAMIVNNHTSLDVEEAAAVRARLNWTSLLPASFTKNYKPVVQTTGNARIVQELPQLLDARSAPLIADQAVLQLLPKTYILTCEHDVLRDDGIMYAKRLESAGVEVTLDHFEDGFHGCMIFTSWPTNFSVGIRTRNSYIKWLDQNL
It counts as biochemical. The settings on record: data not shown.

In the next assay the test system is recombinant PON1^R192. The note with it: recombinant PON1^R192 ref 30; cited from earlier work.
Another assay has as its system recombinant PON1^Q192. The settings on record: recombinant PON1^Q192 ref 30; cited from earlier work.
Assay [2] has as its target T1, human KIAA1363. Briefly: Reactivation of oxon-inhibited KIAA1363 activity after 100-fold dilution. It counts as biochemical. The note with it: CPO 1 μM 15 min, diluted 100-fold, up to 60 min at 37°C. The gist of the method: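 KIAA1363-transfected COS-7 lysate (1 mg/ml protein, 50 mM Tris-HCl pH 7.4) preincubated 15 min at 37°C with 1 μM oxon in ethanol (2% v/v), or ethanol alone as control. Reactions are diluted 1:100 in the same buffer and incubated 60 min at 37°C. Aliquots are taken every 10 min to assay residual 4-MUBA hydrolysis by fluorescence.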

The test system of assay [3] is KIAA1363 in mouse brain membranes. The note with it: cited from earlier work.
Assay [4] shares this test system. The settings on record: 1 nM [3H]-CPO, cited from earlier work.
In a further assay the target is recombinant CES1. The settings on record: recombinant CES1 ref 7; cited from earlier work.
Assay [5] concerns the target T1, human KIAA1363. It counts as biochemical. The settings on record: for kreact (calculated reactivation rate constant): calculated with Eqn. 7 / kinact ratio.
For another assay, the target named is T2, human CES1 (Homo sapiens, UniProt P23141).
T2 sequence (P23141 18-566 isoform P23141-3 limits assumed): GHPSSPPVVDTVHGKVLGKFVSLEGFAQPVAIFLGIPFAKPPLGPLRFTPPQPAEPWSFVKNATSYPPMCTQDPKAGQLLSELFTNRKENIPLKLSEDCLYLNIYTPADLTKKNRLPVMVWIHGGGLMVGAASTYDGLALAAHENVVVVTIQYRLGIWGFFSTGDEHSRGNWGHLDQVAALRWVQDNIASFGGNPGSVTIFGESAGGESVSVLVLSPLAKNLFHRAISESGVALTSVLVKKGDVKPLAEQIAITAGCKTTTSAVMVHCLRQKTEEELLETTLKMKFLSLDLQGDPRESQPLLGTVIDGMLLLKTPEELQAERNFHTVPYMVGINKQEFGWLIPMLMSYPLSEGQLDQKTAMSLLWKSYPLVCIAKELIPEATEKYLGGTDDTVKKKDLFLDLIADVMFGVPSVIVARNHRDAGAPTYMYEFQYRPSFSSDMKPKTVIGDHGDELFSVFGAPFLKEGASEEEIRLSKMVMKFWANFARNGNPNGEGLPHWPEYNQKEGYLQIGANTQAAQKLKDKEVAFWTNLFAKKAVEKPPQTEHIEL
It counts as biochemical. The note with it: for kinact/Ki (bimolecular rate constant): linear fit. In outline:
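Oxon at various concentrations plus 4-MUBA (250 μM) prewarmed 5 min at 37°C. Lysate (0.1 mg/ml final) then starts the reaction. 4-Methylumbelliferone fluorescence ([…]) is followed 45 min, with the mock-lysate signal subtracted. Curves are fit to a single exponential without reactivation to give kobs per concentration. Ki′ is substrate-corrected (Km 227 μM).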

[6] abbreviates: means of 2–4 independent experiments.

Values joined by “and” are separate entries in the source; they are usually repeats but may differ in a detail not shown here. Equal values may be shown once. Read-outs that look alike come from different tables or passages of the source.

Take `CCCCCCCC/C=C\CCCCCCCC(=O)Oc1ccc2c(C)cc(=O)oc2c1` [4-methylumbelliferyl oleate]: on human KIAA1363 [1], the “hydrolysis by KIAA1363” value is given as “could not detect any activity”.
For orientation: kinact means the maximal first-order rate at which the target is inactivated. With `CCOP(=O)(OCC)Oc1nc(Cl)c(Cl)cc1Cl` [CPO, O,O′-Diethyl 3,5,6-trichloro-2-pyridyl phosphate], the “catalytic efficiency for hydrolysis of CPO” value with recombinant PON1^R192 is 150000 M⁻¹ s⁻¹. Moreover, the “catalytic efficiency for hydrolysis of CPO” value in the assay with recombinant PON1^Q192 is 90000 M⁻¹ s⁻¹. The “kreact determined by dilution approach” value at human KIAA1363 [2] is 0.00038 s⁻¹. The “hydrolysis (turnover) of CPO by KIAA1363” value in assay [3] (1 nM CPO, 60 min ref 9) is recorded as 100%. Besides, the “hydrolysis of CPO by KIAA1363” value in assay [3] (60 min incubation ref 9) is “hydrolyzed completely”. The “hydrolysis of 1 nM [3H]-CPO by brain membranes from wildtype mice” value in assay [3] (60 min incubation ref 10) is “completely hydrolyzed”. Also, in assay [4] (5 min ref 10), the “added CPO covalently bound to KIAA1363” value is recorded as 48 mol %, the “added CPO present as diethylphosphoryl (non-aged) adduct” value is on record as 44 mol % and the “added CPO present as monoethylphosphoryl (aged) adduct” value is given as 4 mol %. Moreover, in assay [4] (60 min ref 10), the “CPO completely hydrolyzed to trichloropyridinol and diethylphosphate” value is listed as 75 mol %; the “added CPO as covalent phosphoryl adduct on KIAA1363” value is 25 mol %; the “added CPO present as diethylphosphoryl adduct” value is given as 13 mol %; the “added CPO present as monoethylphosphoryl adduct” value is reported as 12 mol %. In addition, the kinact/Ki at recombinant CES1 is on record as ~ 10^7 s^−1M^−1. In addition, on human KIAA1363 [5], the “corrected kinact/Ki, fold higher than for PO” value is recorded as ~ 10 fold; the “kinact/Ki (corrected bimolecular rate constant)” value is reported as 4.4(±0.4) × 10^6 s^−1M^−1; the “ratio kinact/kreact (phosphorylation/dephosphorylation)” value is given as 16; the “kreact (calculated reactivation rate constant)” value was 0.0004 s⁻¹ and 0.00043 ± 0.00019 s⁻¹. For the same compound, the maximal inactivation rate constant (kinact) on human KIAA1363 [5] (setting [6]) is 0.0069 ± 0.0007 s⁻¹. The kinact on human KIAA1363 [5] (representative graph Fig. 6A) worked out at 0.0062 s⁻¹. Also, the “kinact/Ki (bimolecular rate constant)” value at human CES1 is reported as 6.7(±4.2) × 10^6 s^−1M^−1. For the same compound, the kinact/Ki on human CES1 (representative graph Fig. 6B, assuming Ki ≫ [I]) is 2.5 × 10^6 s^−1M^−1.
For the compound `CCCCCCCC/C=C\CCCCCCCC(=O)O[C@H]1CC[C@@]2(C)C(=CC[C@H]3[C@@H]4CC[C@H]([C@H](C)CCCC(C)C)[C@@]4(C)CC[C@@H]32)C1` [cholesteryl oleate], the “hydrolysis by KIAA1363” value on human KIAA1363 [1] is listed as “could not detect any activity”.
As to `CCOP(=O)(OCC)Oc1ccc([N+](=O)[O-])cc1` [PO, O,O′-diethyl p-nitrophenyl phosphate], at human KIAA1363 [5], the “kinact, fold lower than kinact for CPO” value came out at 7.5 fold; the “kinact/Ki (corrected bimolecular rate constant)” value is listed as 0.4 × 10^6 s^−1M^−1; the “ratio kinact/kreact (phosphorylation/dephosphorylation)” value was 3.4; the “kreact (calculated reactivation rate constant)” value was 0.0003 s⁻¹. The kinact at human KIAA1363 [5] (setting [6]) amounted to 0.00092 s⁻¹. The “kinact/Ki (bimolecular rate constant)” value on human CES1 is recorded as 1.5 × 10^6 s^−1M^−1.

The record behind these values is PMC4727981 (Archives of biochemistry and biophysics, 2015).
